From PubChem BioAssay
Activity calls are given as the source filed them.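 How the source made its calls, unless noted: active means viability at or below 10% of carrier control in both of two separate runs; inconclusive means viability at or below 10% in only one of the two runs; inactive means the rest.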

Key:
[1] = reduced viability of SK-BR-3 breast cancer cells – cell-based, 24 h, human, pilot screen (AID 572); settings: SK-BR-3 viability, CellTiter-Glo luminescence, at 10 µM, stronger effect = lower value;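 further: compound exposure lasted between 18 and 24 h rather than exactly 24 h; 100% = carrier-treated control wells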
[2] = HUVEC growth inhibition – cell-based, human, primary screen (AID 575;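 active means viability at or below 30% in both replicate assays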;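 further: 100% = median of untreated cell wells with 0.1% DMSO on each plate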); settings: HUVEC proliferation, CellTiter-Glo luminescence, 72 h; at 10 µM; stronger effect = lower value
Method in brief: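 Assay system: Primary human umbilical vein endothelial cells | Quantity: 1250 cells per well | Medium: Supplemented EBM, 2% fetal bovine serum | Detection: CellTiter-Glo luminescence measuring cellular ATP | Read-out: % viability vs DMSO wells | Plate: Collagen-coated 384-well format | Times: 72 h exposure, 37 °C, 5% CO2, 30 min RT equilibration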

[3] = H69AR cell proliferation blockers – human, duplicate replicates, primary screen (AID 580;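 active means viability at or under a set limit in both replicates, limit being median viability minus 3 SD, cut at about 48% in these data, passing the limit was not always enough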;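 further: 100% = mean luminescence of untreated wells and 0% = no signal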); settings: H69AR lung tumor cells viability, ATP luminescence, 72 h; at 10 µM; stronger effect = lower value
[4] = MRP1 drug-resistance reversers in H69AR cells – cell-based, doxorubicin co-treatment, pilot screen (AID 601;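 active means viability loss from added drug above about 55%, and viability with drug at most 40%, in both replicates, limit read from the data, passing the limit was not always enough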); settings: CellTiter-Glo, 72 h, at 10 µM; for differential viability (reversal): stronger effect = higher value
[5] = yeast transport mutant growth inhibition pilot in 384-well plates, post-Golgi transport modulator project (AID 636; in the data active means inhibition above about 31%); settings: absorbance 615 nm, about 18 h, stronger effect = higher value
[6] = growth suppression of yeast trafficking mutant, preliminary HTS, modulators of trafficking downstream of Golgi apparatus project, 1536-format plate, OD 615 nm (AID 637; in the data active means inhibition above about 30%); settings: yeast transport mutant growth, absorbance 615 nm, 18 h; stronger effect = higher value
[7] = H69AR cells + 2 uM doxorubicin, measured here: viability with 2 uM doxorubicin, stronger effect = lower value
[8] = H69AR cells, compound alone cytotoxicity

SMILES | viability [1] | viability [2] | viability [3] | differential viability (reversal) ([4]; H69AR cells + 2 uM doxorubicin) | viability [4, 7] | viability [4, 8] | inhibition [5] | inhibition [6]
COc1ccc(OC)c(-c2cc(C(=O)NCc3cccs3)no2)c1 | 101% (inactive) | 76.2% (inactive) | 94.4% (inactive) | 7.29% (inactive) | 87.1% | 94.4% | -2.6% (inactive) | -5.74% (inactive)
CCCCNc1cc(C(=O)O)cc(S(N)(=O)=O)c1Oc1ccccc1 | 121% (inactive) | 87% (inactive) | 114% (inactive) | 23.6% (inactive) | 90.5% | 114% | -1.56% (inactive) | 7.17% (inactive)
Cc1ccc(-c2nnc(-c3cccc(Br)c3)o2)cc1 | 106% (inactive) | 99.7% (inactive) | 89.6% (inactive) | -3% (inactive) | 92.7% | 89.6% | -6.76% (inactive) | 4% (inactive)
COCCNC(=O)NC(=O)COC(=O)Cc1ccc2c(c1)OCCO2 | 81% (inactive) | 111% (inactive) | 99.2% (inactive) | 6.6% (inactive) | 92.6% | 99.2% | -2.88% (inactive) | 3.82% (inactive)
COc1cc(NC(=O)CSCc2cnn(-c3ccccc3)c2-n2cccc2)cc(OC)c1 | 103% (inactive) | 67.9% (inactive) | 80.6% (inactive) | 5.25% (inactive) | 75.3% | 80.6% | -4.46% (inactive) | -4.18% (inactive)
COC(=O)c1c(NC(=O)CSc2nnnn2C)sc(C)c1C | 96% (inactive) | 84.9% (inactive) | 92.5% (inactive) | 4.44% (inactive) | 88.1% | 92.5% | 0.14% (inactive) | -2% (inactive)
Cc1cc(=O)n2nc(N3CCCC(C(=O)N4CCN(C)CC4)C3)sc2n1 (stereo not drawn) | 110% (inactive) | 101% (inactive) | 95.7% (inactive) | 7.05% (inactive) | 88.7% | 95.7% | -5.81% (inactive) | -5.09% (inactive)
CCOC(=O)Cc1cc(=O)n2[nH]c(C)c(-c3ccc(OC)cc3)c2n1 | 103% (inactive) | 56.1% (inactive) | 92.6% (inactive) | 9.51% (inactive) | 83.1% | 92.6% | -4.34% (inactive) | -1% (inactive)
COc1ccc(C(=O)Nc2ccc(S(=O)(=O)Nc3onc(C)c3C)cc2)cc1 | 91% (inactive) | 108% (inactive) | 117% (inactive) | 23.6% (inactive) | 93.4% | 117% | -2.03% (inactive) | -0.91% (inactive)
C[N+](C)(C)CCOP(=O)([O-])OC[C@H](O)CO | 100% (inactive) | 99.1% (inactive) | 96% (inactive) | 0.95% (inactive) | 95% | 96% | -2.99% (inactive) | -5.17% (inactive)
O=C(c1cccs1)N(Cc1ccco1)Cc1cc2ccccc2[nH]c1=O | 86% (inactive) | 110% (inactive) | 82.2% (inactive) | -6.47% (inactive) | 88.7% | 82.2% | 4.19% (inactive) | -4.91% (inactive)
Cn1cnc2c1c(=O)[nH]c(=O)n2C | 108% (inactive) | 85.7% (inactive) | 96.1% (inactive) | -0.7% (inactive) | 96.8% | 96.1% | -0.91% (inactive) | 6.33% (inactive)
O=C(c1cnc2sccn2c1=O)N1CCc2ccccc2C1 | 95% (inactive) | 95.7% (inactive) | 104% (inactive) | 7.95% (inactive) | 96.2% | 104% | -2.8% (inactive) | -4.36% (inactive)
Cc1nc(N)[nH]c(=O)c1CCC(=O)OCC(C)C | 107% (inactive) | 89.7% (inactive) | 91.2% (inactive) | -2.31% (inactive) | 93.5% | 91.2% | -0.78% (inactive) | -0.66% (inactive)
Cc1onc(-c2c(F)cccc2Cl)c1C(=O)Nc1nc2c(s1)CCCC2 | 109% (inactive) | 92.7% (inactive) | 77.3% (inactive) | -27% (inactive) | 104% | 77.3% | -3.29% (inactive) | -1.09% (inactive)
CC[C@H](C)C(=O)O[C@H]1C[C@@H](C)C=C2C=C[C@H](C)[C@H](CC[C@@H]3C[C@@H](O)CC(=O)O3)[C@H]21 | 110% (inactive) | 50.6% (inactive) | 72.2% (inactive) | -6.58% (inactive) | 78.7% | 72.2% | -1.82% (inactive) | 2.83% (inactive)
O=S1(=O)C=C(Oc2ccc(F)cc2)c2ccccc21 | 100% (inactive) | 101% (inactive) | 92.5% (inactive) | 4.02% (inactive) | 88.5% | 92.5% | -7.03% (inactive) | 1.27% (inactive)
O=C(NCC(=O)N(Cc1cccs1)C(C(=O)NC1CCCC1)c1ccncc1)c1ccco1 (stereo not drawn) | 102% (inactive) | 109% (inactive) | 85.7% (inactive) | 2.2% (inactive) | 83.5% | 85.7% | -0.54% (inactive) | 16.4% (inactive)

SMILES | viability [1] | viability [2] | viability [3] | differential viability (reversal) ([4]; H69AR cells + 2 uM doxorubicin) | viability [4, 7] | viability [4, 8] | inhibition [5] | inhibition [6]
CCCNC(=O)c1cc(S(=O)(=O)N2CCc3ccccc32)ccc1F | 89% (inactive) | 113% (inactive) | 97% (inactive) | 6.73% (inactive) | 90.3% | 97% | -6.13% (inactive) | 2.18% (inactive)
COc1ccc(-c2nnc(SCc3nnc(-c4ccc(Cl)cc4)o3)n2-c2ccccc2)cc1 | 73% (inactive) | 55.6% (inactive) | 84.3% (inactive) | 4.27% (inactive) | 80% | 84.3% | -2.27% (inactive) | 15.4% (inactive)
CC1=C(C(=O)Nc2ccccc2C)C2(CCCC2)C(C(N)=O)C(=O)N1 (stereo not drawn) | 114% (inactive) | 81.7% (inactive) | 90% (inactive) | 1.6% (inactive) | 88.4% | 90% | 0.96% (inactive) | 0% (inactive)
CN1C(C(=O)Nc2ccccn2)=C(O)c2ccccc2S1(=O)=O | 115% (inactive) | 94.7% (inactive) | 101% (inactive) | 13.4% (inactive) | 87.7% | 101% | 0.39% (inactive) | -0.83% (inactive)
Clc1ccccc1CN1CCc2sccc2C1 | 95% (inactive) | 78.2% (inactive) | 99% (inactive) | 19.9% (inactive) | 79.1% | 99% | 1.95% (inactive) | 8.17% (inactive)
COc1cc2c(cc1OC)CN(C(=O)COc1ccc(C)c(C)c1)CC2 | 94% (inactive) | 91.4% (inactive) | 83.9% (inactive) | -5.58% (inactive) | 89.5% | 83.9% | -7.95% (inactive) | 1.29% (inactive)
Cc1nn(-c2ccc(F)cc2)c2sc(C(=O)N3CCCCCC3)cc12 | 93% (inactive) | 92% (inactive) | 78.8% (inactive) | -14% (inactive) | 92.8% | 78.8% | -2.7% (inactive) | 12.2% (inactive)
Cc1ccc(S(=O)(=O)N2CCCN(S(=O)(=O)C3CCS(=O)(=O)C3)CC2)cc1 (stereo not drawn) | 124% (inactive) | 101% (inactive) | 99.1% (inactive) | 8.77% (inactive) | 90.4% | 99.1% | -7.2% (inactive) | 1.09% (inactive)
NS(=O)(=O)c1ccc(CCNC(=O)c2cccnc2)cc1 | 126% (inactive) | 92.3% (inactive) | 97.2% (inactive) | 3.81% (inactive) | 93.4% | 97.2% | -4.46% (inactive) | -0.91% (inactive)
COC(=O)c1ccc(-c2ccco2)n1Cc1nc(-c2ccc(OC)c(OC)c2)oc1C | 125% (inactive) | 25.9% (active) | 48.8% (active) | -8.4% (inactive) | 57.2% | 48.8% | -4.32% (inactive) | 4.73% (inactive)
Cc1c(NC(=O)CCc2ccc(S(=O)(=O)N3CCOCC3)cc2)c(=O)n(-c2ccccc2)n1C | 93% (inactive) | 109% (inactive) | 100% (inactive) | 10.3% (inactive) | 89.8% | 100% | -3.77% (inactive) | -8.2% (inactive)
COc1ccccc1-n1c(=O)c2c3c(sc2n2c(SC(C)C)nnc12)CCC3 | 104% (inactive) | 113% (inactive) | 86.2% (inactive) | 44.6% (inactive) | 41.7% | 86.2% | -0.14% (inactive) | 1.77% (inactive)
CCOc1cc(/C=N/n2cnnc2)cc(Br)c1O | 104% (inactive) | 103% (inactive) | 83.3% (inactive) | -8.45% (inactive) | 91.8% | 83.3% | -2.37% (inactive) | 8.33% (inactive)
CC(C)c1ccc(CNc2ccc(N3CCOCC3)cc2)cc1 | 74% (inactive) | 81.7% (inactive) | 88.4% (inactive) | 0.93% (inactive) | 87.5% | 88.4% | -6.89% (inactive) | -5.82% (inactive)
COc1ccc(OC)c(Nc2nc(-c3sc(N)nc3C)cs2)c1 | 97% (inactive) | 55.3% (inactive) | 78% (inactive) | 2.88% (inactive) | 75.1% | 78% | -6.49% (inactive) | -0.91% (inactive)
CCCCC[C@H](O)/C=C/[C@@H]1[C@@H](CCCCCCC(=O)O)[C@@H](O)C[C@H]1O | 113% (inactive) | 89.6% (inactive) | 103% (inactive) | 9.71% (inactive) | 93.6% | 103% | 0.26% (inactive) | 2.33% (inactive)
O=C(Nc1ccc2c(c1)nc1n2CCN(Cc2ccccc2)C1)c1cccs1 | 76.5% (inactive) | 88.7% (inactive) | 80.2% (inactive) | -12.4% (inactive) | 92.6% | 80.2% | -5.89% (inactive) | 6.19% (inactive)
c1ccc2oc(SCc3cn4ccccc4n3)nc2c1 | 91% (inactive) | 93.3% (inactive) | 95% (inactive) | 9.37% (inactive) | 85.6% | 95% | -1.43% (inactive) | -1.48% (inactive)
